Experimental data from the RNAGym collection of RNA variant scans (doi:10.1002/anie.201605470).

B1: Osa-1-4 twister ribozyme (parent)
chain: CCGCCUAACACUGCCAAUGCCGGUCCCAAGCCCGGAUAAAAGUGGAGGGGGCGG

Variants of: B1
Experiment: self-cleavage, relative activity (ratio to wild type); higher = more cleavage; co-transcriptional
In short: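 A DNA template encoding a 54-nucleotide twister ribozyme from Oryza sativa was made so that each of the 48 positions downstream of the cleavage site carried 97 % wild-type base and 1 % of each other base. Transcription in vitro ran for 2 h at 37 °C, during which the ribozyme could cleave itself. Reverse transcription used a template-switching oligonucleotide, and the products were PCR-amplified and deep-sequenced. Each read was scored as cleaved or uncleaved by whether upstream sequence was present, and relative activity is the fraction cleaved normalised to wild type.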

Row | Variant | self-cleavage
1 | C11G C9A | 0.09
2 | C11G C9U | 0.07
3 | G13A G53C | 0.03
4 | G13A G53A | 0.06
5 | G13A G53U | 0.05
6 | C11G G48A | 0.03
7 | C11G G48U | 0.03
8 | C11G G48C | 0.03
9 | C11G G47C | 0.04
10 | C11G G47A | 0.04
11 | C11G G47U | 0.04
12 | C11U G47U | 0.07
13 | C11U G47A | 0.09
14 | C11U G47C | 0.07
15 | C11A U37G | 0.81
16 | C11A U37C | 0.88
17 | C11G G54C | 0.32
18 | C11G G54A | 0.3
19 | C11G G54U | 0.36
20 | C11G G42C | 0.76
21 | C11G G42A | 0.75
22 | C11G G42U | 0.61
23 | C11A U43C | 0.1
24 | C11A U43A | 0.76

Row | Variant | self-cleavage
25 | C11A U43G | 0.56
26 | G13A G19U | 0.04
27 | G13A G19A | 0.08
28 | G13A G19C | 0.03
29 | C11U G50U | 0.88
30 | C11U G50C | 0.72
31 | C11U G50A | 0.44
32 | G13C G34U | 0.03
33 | G13C G34C | 0.02
34 | G13C G34A | 0.04
35 | C11G C33G | 0.07
36 | C11G C33U | 0.06
37 | C11G C33A | 0.04
38 | C11G C21A | 0.06
39 | C11G C21U | 0.39
40 | C11G C21G | 0.04
41 | C11U G53U | 0.14
42 | C11U G53C | 0.07
43 | C11U G53A | 0.62
44 | C11U G34C | 0.08
45 | C11U G34A | 0.39
46 | C11U G34U | 0.19
47 | C11U G45A | 0.09
48 | C11U G45C | 0.06

Row | Variant | self-cleavage
49 | C11U G45U | 0.09
50 | C11G C14U | 0.13
51 | C11G C14G | 0.06
52 | C11G C14A | 0.05
53 | G13A U43A | 0.05
54 | G13A U43G | 0.04
55 | G13A U43C | 0.05
56 | C11G C26A | 0.03
57 | C11G C26U | 0.19
58 | C11G C26G | 0.1
59 | G13C G35A | 0.02
60 | G13C G35C | 0.02
61 | G13C G35U | 0.04
62 | G13A U12A | 0.07
63 | G13A U12C | 0.04
64 | G13A U12G | 0.09
65 | C11G U12A | 0.15
66 | C11G U12G | 0.08
67 | C11G U12C | 0.08
68 | C11G G51U | 0.05
69 | C11G G51C | 0.03
70 | C11G G51A | 0.07
71 | C11G G53A | 0.17
72 | C11G G53C | 0.04

Row | Variant | self-cleavage
73 | C11G G53U | 0.07
74 | C11U C26G | 0.08
75 | C11U C26A | 0.05
76 | C11U C26U | 0.6
77 | G13A G48C | 0.03
78 | G13A G48U | 0.02
79 | G13A G48A | 0.03
80 | G13A U37C | 0.12
81 | G13A U37A | 0.13
82 | G13A U37G | 0.17
83 | G13A G50U | 0.08
84 | G13A G50C | 0.06
85 | G13A G50A | 0.14
86 | G13A G22U | 0.04
87 | G13A G22A | 0.07
88 | G13A G22C | 0.03
89 | U12C U43C | 0.08
90 | U12C U43A | 0.11
91 | U12C U43G | 0.09
92 | C11U U37G | 0.94
93 | C11U U37C | 1.02
94 | C11U U37A | 0.62
95 | C11U C9A | 0.26
96 | C11U C9G | 0.36

Row | Variant | self-cleavage
97 | C11U C9U | 0.65
98 | C11U G13U | 0.04
99 | C11U G13C | 0.04
100 | C11U G13A | 0.05
101 | C11U C27U | 0.12
102 | C11U C27A | 0.14
103 | C11U C27G | 0.06
104 | C11G C20U | 0.5
105 | C11G C20G | 0.04
106 | C11G C20A | 0.4
107 | C11G C32A | 0.04
108 | C11G C32G | 0.06
109 | C11G C32U | 0.04
110 | U12G U18A | 0.39
111 | U12G U18C | 0.28
112 | U12G U18G | 0.59
113 | U12A U18A | 0.91
114 | U12A U18G | 0.76
115 | U12A U18C | 0.76
116 | G13A G51A | 0.05
117 | G13A G51U | 0.04
118 | G13A G51C | 0.02
119 | G13C G42A | 0.03
120 | C11G G13C | 0.02

Row | Variant | self-cleavage
121 | C11G G13U | 0.03
122 | C11G G13A | 0.06
123 | C11U G23A | 0.1
124 | C11U G23C | 0.04
125 | C11U G23U | 0.05
126 | G13A G34A | 0.09
127 | G13A G34U | 0.05
128 | G13A G34C | 0.05
129 | C11G C25U | 0.18
130 | C11G C25A | 0.04
131 | C11G C25G | 0.04
132 | C11G C27U | 0.06
133 | C11G C27G | 0.03
134 | C11G C27A | 0.07
135 | C11U C15G | 0.19
136 | C11U C15A | 0.21
137 | C11U C15U | 0.13
138 | C11G G23A | 0.05
139 | C11G G23C | 0.02
140 | C11G G23U | 0.04
141 | C11U G22A | 0.59
142 | C11U G22C | 0.04
143 | C11U G22U | 0.22
144 | C11U G49C | 0.08

Row | Variant | self-cleavage
145 | C11U G49U | 0.09
146 | C11U G49A | 0.09
147 | C11G G35U | 0.06
148 | C11G G35C | 0.05
149 | C11G G35A | 0.08
150 | C11U G19C | 0.07
151 | C11U G19A | 0.23
152 | C11U G19U | 0.1
153 | C11G G45C | 0.04
154 | C11G G45A | 0.05
155 | C11G G45U | 0.06
156 | C11U C25U | 0.52
157 | C11U C25G | 0.05
158 | C11U C25A | 0.08
159 | G13A U24G | 0.01
160 | G13A U24C | 0.04
161 | G13A U24A | 0.05
162 | C11G U37G | 0.71
163 | C11G U37C | 0.69
164 | C11G U37A | 0.38
165 | G13C G22U | 0.02
166 | G13C G22C | 0.01
167 | G13C G22A | 0.03
